Activity calls are given as the source filed them. The calls are words filed in the database; no cut-off is given here.
Legend:
[1] = biological target: T1, Protein deacetylase HDAC6 (Homo sapiens) (UniProt Q9UBN7); assay: Inhibition of HDAC6 in human HeLaS3 cells at 10 uM preincubated for 15 mins followed by HDAC-Glo substrate addition measured after 30 to 45 mins by ELISA; assay type: cell-based; settings: HeLa S3
T1 sequence (whole entry): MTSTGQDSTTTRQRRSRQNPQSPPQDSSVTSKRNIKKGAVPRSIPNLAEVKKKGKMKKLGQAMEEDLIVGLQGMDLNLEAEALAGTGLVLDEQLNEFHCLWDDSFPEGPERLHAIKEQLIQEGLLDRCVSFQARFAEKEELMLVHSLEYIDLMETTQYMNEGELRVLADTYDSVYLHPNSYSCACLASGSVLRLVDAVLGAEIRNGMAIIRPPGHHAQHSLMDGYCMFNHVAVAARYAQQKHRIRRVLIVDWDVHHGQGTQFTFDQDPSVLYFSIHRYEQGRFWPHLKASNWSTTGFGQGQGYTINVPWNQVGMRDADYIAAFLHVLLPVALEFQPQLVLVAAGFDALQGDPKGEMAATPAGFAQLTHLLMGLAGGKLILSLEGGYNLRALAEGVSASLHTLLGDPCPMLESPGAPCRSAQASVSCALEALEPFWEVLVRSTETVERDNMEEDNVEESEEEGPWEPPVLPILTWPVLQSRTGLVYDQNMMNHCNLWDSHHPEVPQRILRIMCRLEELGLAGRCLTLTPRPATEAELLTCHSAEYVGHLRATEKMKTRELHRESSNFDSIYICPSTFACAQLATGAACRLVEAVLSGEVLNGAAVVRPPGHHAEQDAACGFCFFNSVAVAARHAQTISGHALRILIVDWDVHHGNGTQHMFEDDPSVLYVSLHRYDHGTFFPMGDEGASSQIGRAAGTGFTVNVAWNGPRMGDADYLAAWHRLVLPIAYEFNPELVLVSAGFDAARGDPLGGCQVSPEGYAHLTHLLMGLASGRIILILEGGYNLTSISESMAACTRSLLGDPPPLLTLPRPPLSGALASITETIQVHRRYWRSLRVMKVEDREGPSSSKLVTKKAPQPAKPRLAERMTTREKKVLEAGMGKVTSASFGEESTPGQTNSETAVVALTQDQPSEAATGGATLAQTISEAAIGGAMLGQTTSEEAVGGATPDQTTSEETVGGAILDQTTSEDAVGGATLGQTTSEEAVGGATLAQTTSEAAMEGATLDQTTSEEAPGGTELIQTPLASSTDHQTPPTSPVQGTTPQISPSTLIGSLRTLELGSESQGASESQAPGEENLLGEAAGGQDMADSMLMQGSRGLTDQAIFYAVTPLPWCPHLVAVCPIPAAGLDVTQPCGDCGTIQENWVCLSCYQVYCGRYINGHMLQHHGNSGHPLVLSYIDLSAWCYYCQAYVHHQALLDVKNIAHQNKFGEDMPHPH
How it was run: (§1)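 ELISA-based HDAC activity assay using mammalian-derived HDAC1, -2, -3 and -6. Each analogue was screened at a single concentration, 5 or 10 μM. Data are mean percent deacetylase activity from at least three independent trials with standard error.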

[2] = biological target: T1, Protein deacetylase HDAC6 (Homo sapiens); assay: Inhibition of HDAC6 in human HeLaS3 cells at 5 uM preincubated for 15 mins followed by HDAC-Glo substrate addition measured after 30 to 45 mins by ELISA; assay type: cell-based; settings: HeLa S3; how it was run: as §1
HeLa S3 [3] = assay: Selectivity ratio of IC50 for HDAC2 in human HeLaS3 cells to IC50 for full length human C-terminal His-tag HDAC8 expressed in baculovirus expression system
HeLa S3 [4] = assay: Selectivity ratio of IC50 for HDAC3 in human HeLaS3 cells to IC50 for full length human C-terminal His-tag HDAC8 expressed in baculovirus expression system
Histone deacetylase 3 = Histone deacetylase 3 (Homo sapiens, UniProt O15379); assay: Inhibition of HDAC3 in human HeLaS3 cells preincubated for 15 mins followed by HDAC-Glo substrate addition measured after 30 to 45 mins by ELISA; assay type: cell-based, HeLa S3
Sequence of Histone deacetylase 3 (O15379 whole entry): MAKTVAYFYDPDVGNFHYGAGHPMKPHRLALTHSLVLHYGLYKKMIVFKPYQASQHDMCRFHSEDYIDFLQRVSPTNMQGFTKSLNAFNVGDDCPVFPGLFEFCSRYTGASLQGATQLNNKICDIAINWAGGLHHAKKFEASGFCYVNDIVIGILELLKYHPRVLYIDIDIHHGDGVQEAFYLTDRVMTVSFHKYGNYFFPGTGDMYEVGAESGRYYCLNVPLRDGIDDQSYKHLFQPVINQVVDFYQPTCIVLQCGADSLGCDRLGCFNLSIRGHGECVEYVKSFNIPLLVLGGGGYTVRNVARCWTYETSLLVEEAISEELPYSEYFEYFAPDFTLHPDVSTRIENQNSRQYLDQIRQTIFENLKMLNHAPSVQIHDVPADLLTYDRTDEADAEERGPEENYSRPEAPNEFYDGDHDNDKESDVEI

HeLa S3 [5] = assay: Selectivity ratio of IC50 for HDAC1 in human HeLaS3 cells to IC50 for full length human C-terminal His-tag HDAC8 expressed in baculovirus expression system
Histone deacetylase 8 = biological target: T2, Histone deacetylase 8 (Homo sapiens, UniProt Q9BY41); assay: Inhibition of full length human C-terminal His-tag HDAC8 expressed in baculovirus expression system preincubated for 15 mins followed by HDAC-Glo substrate addition measured after 30 to 45 mins by ELISA
T2 sequence (Q9BY41 whole entry): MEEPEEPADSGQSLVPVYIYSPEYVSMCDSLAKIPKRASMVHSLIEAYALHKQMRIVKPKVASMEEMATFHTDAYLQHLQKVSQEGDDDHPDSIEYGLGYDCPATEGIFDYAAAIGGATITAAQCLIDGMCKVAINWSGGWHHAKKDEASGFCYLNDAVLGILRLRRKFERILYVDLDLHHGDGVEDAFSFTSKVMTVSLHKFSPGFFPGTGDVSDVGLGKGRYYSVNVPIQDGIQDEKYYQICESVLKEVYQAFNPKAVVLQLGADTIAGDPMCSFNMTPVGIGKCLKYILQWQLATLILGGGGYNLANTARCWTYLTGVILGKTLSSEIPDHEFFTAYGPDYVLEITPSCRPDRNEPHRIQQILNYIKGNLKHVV

[6] = biological target: T1, Protein deacetylase HDAC6 (Homo sapiens); assay: Inhibition of HDAC6 in human U937 cells assessed as increase in alpha-tubulin acetylation at Lys-40 residue at 30 uM after 18 hrs by Western blot method; assay type: cell-based; settings: U-937
How it was run: (§2)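 U937 myeloid leukemia cells were treated with compound, with a 1% DMSO control. For the concentration series the range was 10–60 μM. Cells were then lysed, run on SDS-PAGE and Western blotted for acetyl-α-tubulin and acetyl-histone H3, with GAPDH as load control. Band intensities were quantified as fold increase, given as mean of four independent trials with standard error.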

HeLa S3 [7] = assay: Selectivity ratio of IC50 for HDAC3 in human HeLaS3 cells to IC50 for HDAC6 in human HeLaS3 cells; assay type: cell-based
How it was run: (§3)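 Ratio of IC50 values measured with the ELISA-based HDAC activity assay using mammalian-derived HDAC isoforms. Each IC50 is the mean of at least two independent trials with standard error.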

HeLa S3 [8] = assay: Selectivity ratio of IC50 for HDAC1 in human HeLaS3 cells to IC50 for HDAC6 in human HeLaS3 cells; assay type: cell-based; how it was run: as §3
HeLa S3 [9] = assay: Selectivity ratio of IC50 for HDAC2 in human HeLaS3 cells to IC50 for HDAC6 in human HeLaS3 cells; assay type: cell-based; how it was run: as §3
[10] = biological target: T3, Protein deacetylase HDAC6 (Homo sapiens, UniProt Q9UBN7); assay: Inhibition of HDAC6 in human HeLaS3 cells preincubated for 15 mins followed by HDAC-Glo substrate addition measured after 30 to 45 mins by ELISA; assay type: cell-based, HeLa S3
T3 sequence (Q9UBN7 whole entry): T1 sequence (whole entry)

Histone deacetylase 2 = Histone deacetylase 2 (Homo sapiens, UniProt Q92769); assay: Inhibition of HDAC2 in human HeLaS3 cells preincubated for 15 mins followed by HDAC-Glo substrate addition measured after 30 to 45 mins by ELISA; assay type: cell-based, HeLa S3
Sequence of Histone deacetylase 2 (Q92769 whole entry): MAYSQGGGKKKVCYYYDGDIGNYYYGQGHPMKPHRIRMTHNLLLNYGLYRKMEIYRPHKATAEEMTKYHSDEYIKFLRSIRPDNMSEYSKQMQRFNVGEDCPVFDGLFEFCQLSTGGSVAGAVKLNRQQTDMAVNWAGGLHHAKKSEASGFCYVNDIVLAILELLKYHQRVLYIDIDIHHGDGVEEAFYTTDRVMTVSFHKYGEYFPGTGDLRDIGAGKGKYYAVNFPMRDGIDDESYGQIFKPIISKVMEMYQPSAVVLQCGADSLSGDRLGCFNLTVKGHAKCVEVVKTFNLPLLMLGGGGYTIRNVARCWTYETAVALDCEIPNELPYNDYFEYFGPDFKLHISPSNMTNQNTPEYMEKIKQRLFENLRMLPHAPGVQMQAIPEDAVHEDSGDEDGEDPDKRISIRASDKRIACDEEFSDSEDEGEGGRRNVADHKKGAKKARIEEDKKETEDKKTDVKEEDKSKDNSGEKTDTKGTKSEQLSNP

Histone deacetylase 1 = Histone deacetylase 1 (Homo sapiens, UniProt Q13547); assay: Inhibition of HDAC1 in human HeLaS3 cells preincubated for 15 mins followed by HDAC-Glo substrate addition measured after 30 to 45 mins by ELISA; assay type: cell-based, HeLa S3
Sequence of Histone deacetylase 1 (Q13547 whole entry): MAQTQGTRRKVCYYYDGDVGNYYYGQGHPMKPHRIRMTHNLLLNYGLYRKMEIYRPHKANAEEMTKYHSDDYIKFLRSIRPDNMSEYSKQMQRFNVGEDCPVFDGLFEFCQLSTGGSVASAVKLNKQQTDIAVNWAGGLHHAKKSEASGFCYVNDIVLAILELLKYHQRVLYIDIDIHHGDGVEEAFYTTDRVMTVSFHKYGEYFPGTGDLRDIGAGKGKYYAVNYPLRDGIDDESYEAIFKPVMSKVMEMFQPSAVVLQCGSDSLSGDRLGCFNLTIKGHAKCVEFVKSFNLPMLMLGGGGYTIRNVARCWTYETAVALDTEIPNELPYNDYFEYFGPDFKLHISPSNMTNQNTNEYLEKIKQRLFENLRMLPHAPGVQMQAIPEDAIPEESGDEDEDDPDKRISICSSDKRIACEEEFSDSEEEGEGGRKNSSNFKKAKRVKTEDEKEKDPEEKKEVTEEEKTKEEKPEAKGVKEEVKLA

[11] = Cytotoxicity against human Jurkat cells assessed as cell viability at 10 uM after 44 hrs by MTT assay relative to control; assay type: functional; settings: read-out: Activity
How it was run: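 MTT viability assay in Jurkat cells at 1 and 10 μM. Data are mean percent viability from at least three independent trials with standard error.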

[12] = biological target: T1, Protein deacetylase HDAC6 (Homo sapiens); assay: Inhibition of HDAC6 in human U937 cells assessed as increase in alpha-tubulin acetylation at Lys-40 residue after 18 hrs by Western blot method; assay type: cell-based; settings: U-937; how it was run: as §2
cells [13] = assay type: functional, cell-based; settings: Homo sapiens, U-937, 44 h
cells [14] = assay type: functional, cell-based; settings: Homo sapiens, Jurkat, 44 h
cells [15] = assay type: functional, cell-based; settings: Homo sapiens, MOLM-13, 44 h

SMILES | inhibition [2] | Ratio IC50 (HeLa S3 [3]) | Ratio IC50 (HeLa S3 [4]) | IC50 (Histone deacetylase 3) [µM] | Ratio IC50 (HeLa S3 [5]) | IC50 (Histone deacetylase 8) [µM] | IC50 (Histone deacetylase 2) [µM] | IC50 (Histone deacetylase 1) [µM] | other results
CCCCC(CCCCCC(=O)Nc1ccccc1)C(=O)NO (stereo not drawn) | – | – | – | – | – | – | – | – | inhibition [1]: Active
C=CCC(CCCCCC(=O)Nc1ccccc1)C(=O)NO (stereo not drawn) | Active | – | – | – | – | – | – | – | –
C#CCC(CCCCCC(=O)Nc1ccccc1)C(=O)NO (stereo not drawn) | Active | – | – | – | – | – | – | – | –
CC(CCCCCC(=O)Nc1ccccc1)C(=O)NO (stereo not drawn) | Active | – | – | – | – | – | – | – | –
CCCCCC(CCCCCC(=O)Nc1ccccc1)C(=O)NO (stereo not drawn) | Active | 33 to 92 | 33 to 92 | 43 | 33 to 92 | 1.3 | 58 | 48 | inhibition [6]: Active; Ratio IC50 (HeLa S3 [7]): 33 to 92; Ratio IC50 (HeLa S3 [8]): 33 to 92; Ratio IC50 (HeLa S3 [9]): 33 to 92; IC50 [10]: 0.85 µM
CCCCCC[C@@H](CCCCCC(=O)Nc1ccccc1)C(=O)NO | – | 106 to 187 | 106 to 187 | 530 | 106 to 187 | 3.1 | 580 | 330 | –
CCCCCCC(CCCCCC(=O)Nc1ccccc1)C(=O)NO (stereo not drawn) | Active | 49 to 300 | 49 to 300 | 98 | 49 to 300 | 2 | 180 | 180 | viability at 10 µM [11]: 47%; inhibition [12]: Dose-dependent effect; EC50 (cells [13]): 13.8 µM; inhibition [6]: Active; Ratio IC50 (HeLa S3 [7]): 49 to 300; Ratio IC50 (HeLa S3 [8]): 49 to 300; EC50 (cells [14]): 11.8 µM; Ratio IC50 (HeLa S3 [9]): 49 to 300; IC50 [10]: 0.6 µM; EC50 (cells [15]): 10.5 µM
CCC(CCCCCC(=O)Nc1ccccc1)C(=O)NO (stereo not drawn) | Active | – | – | – | – | – | – | – | –
CCCC(CCCCCC(=O)Nc1ccccc1)C(=O)NO (stereo not drawn) | Active | – | – | – | – | – | – | – | –
CCCCCC[C@H](CCCCCC(=O)Nc1ccccc1)C(=O)NO | – | – | – | – | – | 0.71 | – | – | –
O=C(CCCCCC(Cc1ccccc1)C(=O)NO)Nc1ccccc1 (stereo not drawn) | Active | 33 to 92 | 33 to 92 | 91 | 33 to 92 | 1.2 | 110 | 84 | inhibition [6]: Active; Ratio IC50 (HeLa S3 [7]): 33 to 92; Ratio IC50 (HeLa S3 [8]): 33 to 92; Ratio IC50 (HeLa S3 [9]): 33 to 92; IC50 [10]: 1.5 µM

Reference: ChEMBL document CHEMBL3877334, “Structural Requirements of HDAC Inhibitors: SAHA Analogues Modified at the C2 Position Display HDAC6/8 Selectivity” (ACS Med Chem Lett, 2017)
